From ChEMBL document CHEMBL1221316, “Synthesis of new oxathiazinane dioxides and their in vitro cancer cell growth inhibitory activity” (Bioorg Med Chem Lett, 2010) come the findings set out here.

Assay [1] concerns SK-BR-3. Briefly: Cytotoxicity against human SKBR3 cells assessed as cell viability at 12.5 uM after 72 hrs by MTS assay. Conditions: SK-BR-3, 72 h, read-out: Activity. The assay is classed as functional. In short, it runs like this: (§1)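 SKBR3 breast cancer cells were exposed to compound for 72 h. Viability was measured by MTS and reported as % viability at each of five concentrations: 6.25, 12.5, 25, 50 and 100. A viability-versus-concentration plot was also made.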

In assay [2] the test system is SK-BR-3. In words: Cytotoxicity against human SKBR3 cells assessed as cell viability at 6.25 uM after 72 hrs by MTS assay. The class given is functional. Conditions: SK-BR-3, 72 h, read-out: Activity. In short, it runs like this:
as §1

The test system of assay [3] is SK-BR-3. In words: Cytotoxicity against human SKBR3 cells assessed as cell viability at 25 uM after 72 hrs by MTS assay. The note with it: SK-BR-3, 72 h, read-out: Activity. The class given is functional. In short, it runs like this:
as §1

Assay [4] concerns SK-BR-3. Briefly: Cytotoxicity against human SKBR3 cells assessed as cell viability at 100 uM after 72 hrs by MTS assay. The class given is functional. The note with it: SK-BR-3, 72 h, read-out: Activity. The method, boiled down:
as §1
A general note: Tetrazolium assays rely on reduction of a dye to a coloured formazan, in cell work by metabolically active cells.

The subject of assay [5] is SK-BR-3. Briefly: Cytotoxicity against human SKBR3 cells assessed as cell viability at 50 uM after 72 hrs by MTS assay. The note with it: SK-BR-3, 72 h, read-out: Activity. The assay is classed as functional. The method, boiled down: as §1
Assay [6] concerns SK-BR-3. In words: Cytotoxicity against human SKBR3 cells after 72 hrs by MTS assay. The assay is classed as functional, cell-based. Conditions: SK-BR-3, 72 h. The method, boiled down: as §1

In the case of `O=S1(=O)COC[C@@H](COCc2ccccc2)N1`, the viability at 12.5 µM in assay [1] was determined as 100%. The viability at 6.25 µM in assay [2] worked out at 100%. In addition, the viability at 25 µM in assay [3] amounted to 100%. In addition, in assay [4], the viability at 100 µM worked out at 16%. Besides, in assay [5], the viability at 50 µM stood at 80%.
With `O=S1(=O)COC[C@H](COCc2ccccc2)N1`, the viability at 12.5 µM in assay [1] was 94%. For the same molecule, the viability at 6.25 µM in assay [2] amounted to 100%. Also, the viability at 25 µM in assay [3] amounted to 78%. Further, in assay [4], the viability at 100 µM was found to be 22%. Moreover, the viability at 50 µM in assay [5] was 51%.
Regarding `O=S1(=O)COC[C@@H](COCc2ccc(-c3ccccc3)cc2)N1`, in assay [1], the viability at 12.5 µM came to 75%. In assay [2], the viability at 6.25 µM was found to be 75%. Also, in assay [3], the viability at 25 µM was determined as 75%. For the same molecule, the viability at 100 µM in assay [4] amounted to 46%. For the same molecule, in assay [5], the viability at 50 µM amounted to 44%.
In the case of `O=S1(=O)COC[C@@H](COCc2ccc(-c3ccc(CBr)cc3)cc2)N1`, in assay [1], the viability at 12.5 µM was 34%. Moreover, the viability at 6.25 µM in assay [2] amounted to 66%. Further, the viability at 25 µM in assay [3] was determined as 10%. Further, the viability at 100 µM in assay [4] came to 10%. For the same molecule, the viability at 50 µM in assay [5] was found to be 10%. The half-inhibitory concentration (IC50) – broadly, the midpoint of a concentration-inhibition curve – in assay [6] is 10 µM.
Take `O=S1(=O)COC[C@H](COCc2ccc(-c3ccc(CBr)cc3)cc2)N1`: in assay [1], the viability at 12.5 µM came to 81%. Further, the viability at 6.25 µM in assay [2] worked out at 99%. Further, in assay [3], the viability at 25 µM amounted to 26%. In addition, the viability at 100 µM in assay [4] came to 20%. Besides, the viability at 50 µM in assay [5] amounted to 18%. Moreover, the IC50 in assay [6] was 10 µM.
As to `O=S1(=O)COC[C@@H](COCc2ccccc2)N1Cc1ccccc1`, the viability at 12.5 µM in assay [1] was found to be 82%. The viability at 6.25 µM in assay [2] worked out at 89%. In addition, the viability at 25 µM in assay [3] was 88%. The viability at 100 µM in assay [4] was determined as 82%. Also, in assay [5], the viability at 50 µM is 83%.
Turning to `O=S1(=O)COC[C@H](COCc2ccccc2)N1Cc1ccccc1`, in assay [1], the viability at 12.5 µM stood at 80%. Moreover, the viability at 6.25 µM in assay [2] amounted to 81%. The viability at 25 µM in assay [3] is 82%. The viability at 100 µM in assay [4] was determined as 96%. Further, the viability at 50 µM in assay [5] was 87%.
As to `CCCCCCCC/C=C\CCCCCCCCOC[C@@H]1COCS(=O)(=O)N1Cc1ccccc1`, the viability at 12.5 µM in assay [1] turned out to be 100%. Besides, the viability at 6.25 µM in assay [2] was 100%. Also, the viability at 25 µM in assay [3] turned out to be 99%. Besides, in assay [4], the viability at 100 µM was 100%. The viability at 50 µM in assay [5] turned out to be 100%.
As to `CCCCCCCC/C=C\CCCCCCCCOC[C@H]1COCS(=O)(=O)N1Cc1ccccc1`, in assay [1], the viability at 12.5 µM was 81%. In assay [2], the viability at 6.25 µM came out at 71%. Further, in assay [3], the viability at 25 µM was 81%. For the same molecule, the viability at 100 µM in assay [4] was 96%. Moreover, the viability at 50 µM in assay [5] was found to be 82%.
As for `O=S1(=O)COC[C@@H](COCc2ccc(F)cc2)N1Cc1ccccc1`, the viability at 12.5 µM in assay [1] was determined as 86%. Moreover, the viability at 6.25 µM in assay [2] is 93%. For the same molecule, the viability at 25 µM in assay [3] turned out to be 88%. Also, the viability at 100 µM in assay [4] is 96%. The viability at 50 µM in assay [5] was determined as 99%.
The corresponding values for `COc1cccc(COC[C@@H]2COCS(=O)(=O)N2Cc2ccccc2)c1` are 100%, 100%, 100%, 89% and 96%.
The matching figures for `O=C(OC[C@@H]1COCS(=O)(=O)N1Cc1ccccc1)c1ccccc1`: 98%, 81%, 88%, 100% and 89%.
The matching figures for `CN1[C@H](COCc2ccccc2)COCS1(=O)=O`: 81%, 85%, 88%, 82% and 83%.
In the case of `CCCCCCCC/C=C\CCCCCCCCOC[C@@H]1COCS(=O)(=O)N1C`, in assay [1], the viability at 12.5 µM was determined as 71%. For the same molecule, the viability at 6.25 µM in assay [2] was 72%. The viability at 25 µM in assay [3] was found to be 65%. The viability at 100 µM in assay [4] worked out at 65%. Besides, the viability at 50 µM in assay [5] was 65%.
Turning to `CN1[C@H](COCc2ccc(-c3ccccc3)cc2)COCS1(=O)=O`, the viability at 12.5 µM in assay [1] amounted to 66%. For the same molecule, the viability at 6.25 µM in assay [2] was found to be 89%. In assay [3], the viability at 25 µM turned out to be 60%. Besides, in assay [4], the viability at 100 µM came out at 52%. Besides, the viability at 50 µM in assay [5] amounted to 61%.
With `CN1[C@H](COCc2ccc3ccccc3c2)COCS1(=O)=O`, in assay [1], the viability at 12.5 µM stood at 82%. In addition, the viability at 6.25 µM in assay [2] turned out to be 81%. For the same molecule, in assay [3], the viability at 25 µM came to 73%. Besides, the viability at 100 µM in assay [4] is 74%. In addition, the viability at 50 µM in assay [5] was determined as 74%.
